Experimental data of several laboratories.
Compare with care: the assays were run in different laboratories.
Observed: metabolic stability
Species: mouse

C[C@@H]1CNC[C@H](C)[C@@]1(O)c1ccc(-c2ccnc3[nH]cc(F)c23)cc1  half-life (liver microsomes): 49 min
CCN(CC)CCNC(=O)c1c(C)[nH]c(/C=C2\C(=O)Nc3ccc(F)cc32)c1C  half-life (liver microsomes; 1 µM): 12.6 min
Cc1cc(-c2ccnc3[nH]cc(F)c23)cc(F)c1[C@@]1(O)[C@H](C)CNC[C@@H]1C  half-life (liver microsomes): 18.9 min
NS(=O)(=O)c1nnc(NC(=O)CCC2CCC(F)(F)CC2)s1  half-life (liver microsomes): > 120 min
CCCCCCCCCCCCCCCC(=O)NCCOC(=O)C[C@@H](CN)CC(C)C  half-life (liver microsomes; 1 µM; pH 7.4): 95 min
NS(=O)(=O)c1nnc(NC(=O)CCC2CC3CCC2C3)s1 (stereo not drawn)  half-life (liver microsomes): 46 min
CC(C)C(=O)OCc1cc2[nH]c(=S)n(Cc3cccnc3)c(=O)c2cc1Cl  half-life (liver microsomes; 1 µM; pH 7.4): < 5 min
Cc1cc(-c2ccnc3[nH]cc(F)c23)cc(F)c1[C@@]1(O)[C@H](C)CN(C)C[C@@H]1C  half-life (liver microsomes): 1.7 min
O=c1c2cc(Cl)ncc2[nH]c(=S)n1Cc1cccnc1  half-life (liver microsomes; 1 µM; pH 7.4): 89.7 min
O=c1c2ccc(Oc3ccc(OC(F)(F)F)cc3)cc2[nH]c2ccc(F)c(Cl)c12  half-life (liver microsomes; 1 µM; pH 7.4): > 60 min
Cc1cc(-c2ccnc3[nH]cc(F)c23)cc(F)c1[C@@]1(O)[C@H](C)CN(C2CCS(=O)(=O)CC2)C[C@@H]1C  half-life (liver microsomes): 45.9 min
O=c1c2cc(Cl)ccc2[nH]c(=S)n1Cc1ccc(-c2nnn[nH]2)nc1  half-life (liver microsomes; 1 µM; pH 7.4): > 186 min
OCc1ccc(-c2nn(Cc3ccccc3)c3ccccc23)o1  half-life (hepatocytes): 1.89 min
O=c1c2c(F)cc(Cl)cc2[nH]c2cccc(Oc3ccc(OC(F)(F)F)cc3)c12  half-life (liver microsomes; 1 µM; pH 7.4): > 60 min
Nc1nnc(-c2ccccc2O)cc1N1CCN(Cc2ccc(N3CCC(CN4CCN(c5ccc6c(c5)C(=O)N(C5CCC(=O)NC5=O)C6=O)CC4)CC3)c(F)c2)CC1 (stereo not drawn)  half-life (liver microsomes; 1 mM): 59 min
C[C@@H]1CNC[C@H](C)[C@@]1(O)c1ccc(-c2ccnc3[nH]cc(F)c23)cc1F  half-life (liver microsomes): 30.1 min
CC(C)c1cc(C(=O)NCCN)c2cnn(C(C)C)c2n1  half-life (liver microsomes): > 145 min
Cc1[nH]c(C)c(S(=O)(=O)Nc2ccc(C(F)(F)F)c(Cl)c2Cl)c1C(=O)N1CCC(F)(F)C1  half-life (liver microsomes): 44 min
O=c1c2c([nH]c3c(Oc4ccc(OC(F)(F)F)cc4)cccc13)CCCC2  half-life (liver microsomes; 1 µM; pH 7.4): > 60 min
NC1=NN(c2ccc(Oc3ccccc3)c(S(=O)(=O)O)c2)C(=O)C1  half-life (liver microsomes; 1 µM): 51.2 min
O=c1c2c([nH]c3cc(OCc4ccc(OC(F)(F)F)cc4)ccc13)CCCC2  half-life (liver microsomes; 1 µM; pH 7.4): > 60 min
C[C@@H]1CNC[C@H](C)[C@@]1(O)c1ccc(-c2ccnc3[nH]cc(F)c23)cc1Cl  half-life (liver microsomes): 9.1 min
O=c1c2cccc(Oc3ccc(OC(F)(F)F)cc3)c2[nH]c2cc(Cl)cc(F)c12  half-life (liver microsomes; 1 µM; pH 7.4): > 60 min
COc1ccc(Cn2cc(CO[C@@H]3O[C@H]4[C@H](OC[C@H]4O)[C@H]3O)nn2)cc1  half-life (liver microsomes): 120 min
CCCCCCOc1ccc2c(=O)c3c([nH]c2c1)CCCC3  half-life (liver microsomes; 1 µM; pH 7.4): 11.8 min
O=c1c2cc(Cl)c(CO)cc2[nH]c(=S)n1Cc1cccnc1  half-life (liver microsomes; 1 µM; pH 7.4): 29.5 min
CN1CCC(Oc2ccc3c(=O)c4c(F)cc(Cl)cc4[nH]c3c2)CC1  half-life (liver microsomes; 1 µM; pH 7.4): > 60 min
Cc1c(C)n(Cc2cccc(OC(C)(C)C(=O)O)c2)c2ccc(C(=O)N[C@@H](C)c3ccc(C(C)(C)C)cc3)cc12  half-life (liver microsomes): > 60 min
CCN(CC)CCCOc1ccc2c(=O)c3c([nH]c2c1)CCCC3  half-life (liver microsomes; 1 µM; pH 7.4): > 60 min
C=CCn1c(=O)c2cnc(Nc3ccc(N4CCN(C)CC4)cc3)nc2n1-c1ccc2c(n1)[C@@](O)(CC)CC2  half-life (liver microsomes): 77 min
